MIC data for four compounds are collected here from ChEMBL document CHEMBL1275555, “Genetic heterogeneity in pbp genes among clinically isolated group B Streptococci with reduced penicillin susceptibility” (2008).

Converted amounts (≈) assume the structure as drawn. Bounds are passed on as bounds.

In assay [1] the test system is Streptococcus sp. 'group B'. The assay is described as follows: Antimicrobial activity against Group B Streptococcus serotype V harboring E63K mutation in PBP 2A and L41S mutation in PBP 1B by broth microdilution method.
For assay [2], the system named is Streptococcus sp. 'group B'. The assay is described as follows: Antimicrobial activity against Group B streptococcus serotype V C1 harboring E63K mutation in PBP 2A and L41S mutation in PBP 1B by broth microdilution method. The class given is functional. The method in brief:
(§1)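 Broth microdilution MICs following CLSI guidelines, using a commercial panel system; GBS clinical isolates and reference strains grown in Todd-Hewitt broth at 37°C. Each strain tested five times to confirm reproducibility, with S. pneumoniae ATCC 49619 as quality-control strain. No β-lactamase activity by acidimetric method in any strain.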

The test system of assay [3] is Streptococcus sp. 'group B'. As to the kind of experiment: Antimicrobial activity against Group B streptococcus serotype Ib R3 harboring Q557E, A400V mutations in PBP 2X and T567I, G539E mutations in PBP 2B by broth microdilution method. The class given is functional. An outline of the steps: as §1
A general note: Broth dilution looks for growth in wells or tubes with falling amounts of substance.

Assay [4] relates to Streptococcus sp. 'group B'. The assay is described as follows: Antimicrobial activity against Group B Streptococcus serotype Ia N1 harboring E63K mutation in PBP 2A and L41S mutation in PBP 1B by broth microdilution method. The class given is functional. An outline of the steps:
as §1

The subject of assay [5] is Streptococcus sp. 'group B'. As to the kind of experiment: Antimicrobial activity against Group B streptococcus serotype VI R6 harboring F395L, V405A, R433H, H438Y, A374V and G648A mutations in PBP 2X and T567I mutation in PBP 2B by broth microdilution method. The class given is functional. An outline of the steps:
as §1

Assay [6] relates to Streptococcus sp. 'group B'. The assay is described as follows: Antimicrobial activity against Group B streptococcus serotype VI R4 harboring Q557E mutation in PBP 2X and T567I, Y262N mutations in PBP 2B by broth microdilution method. The class given is functional. The method in brief:
as §1

Assay [7] has as its system Streptococcus sp. 'group B'. As to the kind of experiment: Antimicrobial activity against Group B Streptococcus serotype III NEM 316 by broth microdilution method. The class given is functional. An outline of the steps: (§2)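 Broth microdilution MICs read on a commercial dried panel system (type 3J), following CLSI guidelines. Isolates were grown in Todd-Hewitt broth at 37°C. Each strain was tested five times for reproducibility, with S. pneumoniae ATCC 49619 as the quality-control strain. β-lactamase activity was checked by the acidimetric method.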

Assay [8] deals with Streptococcus sp. 'group B'. As to the kind of experiment: Antimicrobial activity against Group B streptococcus serotype VI R1 harboring F395L, V405A, R433H, H438Y, and G648A mutations in PBP 2X and T567I mutation in PBP 2B by broth microdilution method. The class given is functional. An outline of the steps:
as §1

Assay [9] deals with Streptococcus sp. 'group B'. As to the kind of experiment: Antimicrobial activity against Group B streptococcus serotype VI R2 harboring F395L, V405A, R433H, H438Y, and G648A mutations in PBP 2X and T567I mutation in PBP 2B by broth microdilution method. The class given is functional. An outline of the steps: as §1
Assay [10] has as its system Streptococcus sp. 'group B'. As to the kind of experiment: Antimicrobial activity against Group B streptococcus serotype VI R5 harboring F395L, V405A, R433H, H438Y, and G648A mutations in PBP 2X and T567I mutation in PBP 2B by broth microdilution method. The class given is functional. An outline of the steps: as §1
In assay [11] the test system is Streptococcus sp. 'group B'. The assay is described as follows: Antimicrobial activity against Group B streptococcus serotype III N3 by broth microdilution method. The class given is functional. The method in brief:
as §2

In assay [12] the test system is Streptococcus sp. 'group B'. As to the kind of experiment: Antimicrobial activity against Group B streptococcus R8 harboring T77I, S353F and A514V in PBP 2X; V80A and G613R in PBP 2B; and L45P, N163K, N723S and G527V in PBP 1A by broth microdilution method. The class given is functional. The method in brief: as §1
For assay [13], the system named is Streptococcus sp. 'group B'. As to the kind of experiment: Antimicrobial activity against Group B streptococcus serotype Ib C2 harboring E63K mutation in PBP 2A and L41S mutation in PBP 1B by broth microdilution method. The class given is functional. An outline of the steps:
as §1

The test system of assay [14] is Streptococcus sp. 'group B'. As to the kind of experiment: Antimicrobial activity against Group B streptococcus serotype Ib N2 harboring E63K mutation in PBP 2A and L41S mutation in PBP 1B by broth microdilution method. The class given is functional. The method in brief:
as §1

The test system of assay [15] is Streptococcus sp. 'group B'. The assay is described as follows: Antimicrobial activity against Group B streptococcus serotype VI N4 harboring E63K mutation in PBP 2A and L41S mutation in PBP 1B by broth microdilution method. The class given is functional. An outline of the steps: as §1
The subject of assay [16] is Streptococcus sp. 'group B'. The assay is described as follows: Antimicrobial activity against Group B streptococcus serotype Ia R7 harboring T77I, F395V and S353F in PBP 2X; V80A and G613R in PBP 2B; and L45P, N163K, N723S and Y470F in PBP 1A by broth microdilution method. The class given is functional. An outline of the steps:
as §1

Usually MIC stands for the least concentration at which growth counts as inhibited. Lower therefore signals a more susceptible organism. Turning to `CC1(C)S[C@@H]2[C@H](NC(=O)Cc3ccccc3)C(=O)N2[C@H]1C(=O)O` [PENICILLIN G], the MIC in [1] came out at 0.06 µg/mL (≈ 0.179 µM); in [2], 0.06 µg/mL (≈ 0.179 µM); in assay [3], 0.5 µg/mL (≈ 1.5 µM); in assay [4], 0.06 µg/mL (≈ 0.179 µM); in assay [5], 0.5 µg/mL (≈ 1.5 µM); in [6], 0.5 µg/mL (≈ 1.5 µM). Moreover, the MIC in assay [7] was determined as 0.06 µg/mL (≈ 0.179 µM); in assay [8], 0.5 µg/mL (≈ 1.5 µM); in [9], 0.5 µg/mL (≈ 1.5 µM); in assay [10] it was 0.25 µg/mL (≈ 0.748 µM); in assay [11], 0.06 µg/mL (≈ 0.179 µM); in assay [12] it was 1 µg/mL (≈ 2.99 µM). Further, the MIC in assay [13] amounted to 0.06 µg/mL (≈ 0.179 µM); in assay [14] it was 0.06 µg/mL (≈ 0.179 µM); in [15], 0.06 µg/mL (≈ 0.179 µM); in assay [16], 1 µg/mL (≈ 2.99 µM).
As to `CN(C)CCn1nnnc1SCC1=C(C(=O)O)N2C(=O)[C@@H](NC(=O)Cc3csc(N)n3)[C@H]2SC1` [CEFOTIAM], the MIC in assay [1] was not above 0.5 µg/mL; in assay [2], not above 0.5 µg/mL; in assay [3], 4 µg/mL (≈ 7.61 µM); in assay [4], not above 0.5 µg/mL; in [5] it was 4 µg/mL (≈ 7.61 µM); in assay [6] it was 4 µg/mL (≈ 7.61 µM). For the same compound, the MIC in assay [7] was not above 0.5 µg/mL; in assay [8], 4 µg/mL (≈ 7.61 µM); in assay [9], 4 µg/mL (≈ 7.61 µM); in [10] it was 2 µg/mL (≈ 3.8 µM); in assay [11], not above 0.5 µg/mL; in assay [12], more than 4 µg/mL. Moreover, the MIC in assay [13] is not above 0.5 µg/mL; in assay [14] it was not above 0.5 µg/mL; in assay [15], not above 0.5 µg/mL; in assay [16], more than 4 µg/mL.
As for `CN(C)[C@@H]1C(O)=C(C(N)=O)C(=O)[C@@]2(O)C(O)=C3C(=O)c4c(O)cccc4[C@@](C)(O)[C@H]3C[C@@H]12` [TETRACYCLINE], the MIC was more than 4 µg/mL in [1]; more than 4 µg/mL in assay [2]; not above 0.5 µg/mL in [3]; more than 4 µg/mL in assay [4]; more than 4 µg/mL in assay [5]; more than 4 µg/mL in [6]. In addition, the MIC in [7] is not above 0.5 µg/mL; in [8], more than 4 µg/mL; in [9], more than 4 µg/mL; in assay [10], more than 4 µg/mL; in assay [11] it was more than 4 µg/mL; in [12], more than 4 µg/mL. For the same compound, the MIC is not above 0.5 µg/mL in assay [13], not above 0.5 µg/mL in assay [14], more than 4 µg/mL in [15] and more than 4 µg/mL in assay [16].
Consider `C[C@H]1COc2c(N3CCN(C)CC3)c(F)cc3c(=O)c(C(=O)O)cn1c23.C[C@H]1COc2c(N3CCN(C)CC3)c(F)cc3c(=O)c(C(=O)O)cn1c23.O` [LEVOFLOXACIN], for which the MIC in [1] was 0.5 µg/mL; in assay [2] it was 0.5 µg/mL; in assay [3] it was more than 8 µg/mL; in [4] it was 1 µg/mL; in assay [5], 4 µg/mL; in assay [6], 2 µg/mL. For the same compound, the MIC in assay [7] is 0.5 µg/mL; in assay [8] it was 8 µg/mL; in assay [9], 8 µg/mL; in assay [10] it was 4 µg/mL; in [11] it was 0.5 µg/mL; in assay [12], more than 8 µg/mL. Besides, the MIC in assay [13] was more than 8 µg/mL; in assay [14] it was 0.5 µg/mL; in [15], 0.5 µg/mL; in assay [16], more than 8 µg/mL.
